Published values gathered from unrelated publications.
RPS6KA1 N-terminal kinase domain: Ribosomal protein S6 kinase alpha-1, N-terminal kinase domain (RPS6KA1, Homo sapiens, UniProt Q15418)
RPS6KA1 C-terminal kinase domain: Ribosomal protein S6 kinase alpha-1, C-terminal kinase domain (RPS6KA1, Homo sapiens, UniProt Q15418)
RPS6KA1: Ribosomal protein S6 kinase alpha-1 (RPS6KA1, Homo sapiens, UniProt Q15418)

C[C@@H]1CCN(c2nccc(-c3cnn4ncccc34)n2)C1
remaining binding (RPS6KA1 N-terminal kinase domain; binding; competition with immobilised ligand; 1 µM): 100%

O=C1NC(c2ccccn2)Sc2ccccc21 (centres unmarked)
remaining binding (RPS6KA1 C-terminal kinase domain; cell-free assay; competition with immobilised ligand; 1 µM): 100%

O=C(Nc1cnn(-c2csc(C(=O)NC3COC3)c2)c1)Nc1c(F)cccc1Cl
remaining activity (RPS6KA1; enzyme activity; inhibitor; 5 µM): 96.3%

Nc1nc(NC2CCCCC2)sc1C(=O)c1ccccc1
remaining activity (RPS6KA1; enzyme activity; inhibitor; 10 µM): 67%

Cc1ccc(NC(=O)c2ccc(C)c(C(F)(F)F)c2)cc1C#Cc1nn(C2CCC(O)CC2)c2ncnc(N)c12 (centres unmarked)
remaining signal (RPS6KA1; cell-free assay; 10 µM): 11%

CC(C)(C)c1nc2c(s1)c1nc(N)ncc1c1ccc(NS(=O)(=O)c3c(F)cccc3F)c(F)c12
remaining activity (RPS6KA1; enzyme activity; inhibitor; radiometric; 1 µM): 107%

c1cnn2ncc(-c3ccnc(N4CCC45COC5)n3)c2c1
remaining binding (RPS6KA1 N-terminal kinase domain; binding; competition with immobilised ligand; 1 µM): 90%

Cc1ccc(C(=O)NCc2ccsc2)cc1C#Cc1cn(C(C)C)c2ncnc(N)c12
activity vs control (RPS6KA1; enzyme activity; inhibitor; 1 µM): 101%

COc1cc2ncnc(Nc3ccc(Oc4ccccc4)c(C)c3C)c2cc1OC
inhibition (RPS6KA1; enzyme activity; inhibitor; 1 µM): -2%

CN(C)CC#Cc1ccc(OCCCc2sc(N3CCc4cccc(C(=O)Nc5nc6ccccc6s5)c4C3)nc2C(=O)O)c(F)c1
remaining binding (RPS6KA1 C-terminal kinase domain; cell-free assay; competition with immobilised ligand; 1 µM): 93%

CC/C(=N\NC(=O)C(C)Nc1ccccc1)c1ccc(O)c(C)c1O (centres unmarked)
inhibition (RPS6KA1; enzyme activity; inhibitor; 0.1 µM): 36.6%

C[S+]([O-])c1ccc(-c2nc(-c3ccncc3)c(-c3ccc(F)cc3)[nH]2)cc1 (centres unmarked)
remaining signal (RPS6KA1; cell-free assay; 0.5 µM): 99.9%

CCN(CC)c1ccc(C2=NNC(=O)CC2C)cc1[N+](=O)[O-] (centres unmarked)
remaining activity (RPS6KA1; enzyme activity; inhibitor; 10 µM): 101%

CC(=O)c1c(NS(C)(=O)=O)c2cc(-c3ccc(Cl)cc3)c(-c3ccc(Cl)cc3Cl)nc2n(C)c1=O
remaining binding (RPS6KA1 N-terminal kinase domain; cell-free assay; competition with immobilised ligand; 1 µM): 93%

N[C@@H]1CCN(c2nccc(-c3cnn4ncccc34)n2)C1
remaining binding (RPS6KA1 C-terminal kinase domain; binding; competition with immobilised ligand; 1 µM): 100%

Cc1nccc(COC(=O)N2C[C@@H]3[C@@H](CNC(=O)c4ccc5[nH]nnc5c4)[C@@H]3C2)n1
remaining binding (RPS6KA1 C-terminal kinase domain; cell-free assay; competition with immobilised ligand; 1 µM): 96%

CCN(CC)CCNC(=O)c1c(C)[nH]c(/C=C2\C(=O)Nc3ccc(F)cc32)c1C
remaining signal (RPS6KA1; cell-free assay; 0.5 µM): 28%

COc1ccc2c(c1)O[C@@H](c1ccc(OC)c(OC)c1)C[C@H]2NC(=O)C1(c2ccc3c(c2)OC(F)(F)O3)CC1
remaining binding (RPS6KA1 C-terminal kinase domain; cell-free assay; competition with immobilised ligand; 1 µM): 85%

Nc1ncnc2occ(-c3ccc(NC(=O)Nc4cc(C(F)(F)F)ccc4F)cc3)c12
remaining signal (RPS6KA1 C-terminal kinase domain; cell-free assay; inhibitor; 20 µM): 20%

CS(=O)(=O)N1CCCC(NC(=O)[C@H](CCC2CCCCC2)NC(=O)c2ccc(CNC(=O)c3cnc4ccccn34)cc2)C1 (some centres unmarked)
remaining binding (RPS6KA1 C-terminal kinase domain; cell-free assay; competition with immobilised ligand; 0.1 µM): 92%

FC(F)c1nc2ccccc2n1-c1nc(N2CCOCC2)nc(N2CCOCC2)n1
remaining activity (RPS6KA1; enzyme activity; inhibitor; 10 µM): 95%

COc1cc2ncnc(Nc3ccc(F)c(Cl)c3)c2cc1OCCCN1CCOCC1
remaining signal (RPS6KA1; cell-free assay; 0.5 µM): 97.3%

Cc1cc(C)c(-n2ccn3nc(-c4cccnc4)cc23)cc1NC(=O)c1cc(C#N)cc(S(F)(F)(F)(F)F)c1
remaining binding (RPS6KA1 N-terminal kinase domain; cell-free assay; competition with immobilised ligand; 0.1 µM): 97%
